The values that follow come from ChEMBL document CHEMBL1139291, “Syntheses and opioid receptor binding properties of carboxamido-substituted opioids” (Bioorg Med Chem Lett, 2009).

Experiment [1] deals with T1, Mu-type opioid receptor (Homo sapiens, UniProt P35372). Nature of the experiment: Displacement of [3H]DAMGO form human mu opioid receptor expressed in CHO cells. Type of experiment: cell-based. (Loss of bound radioactivity is the signal in a displacement assay; it reports binding, not function.)
T1 sequence (P35372 whole entry): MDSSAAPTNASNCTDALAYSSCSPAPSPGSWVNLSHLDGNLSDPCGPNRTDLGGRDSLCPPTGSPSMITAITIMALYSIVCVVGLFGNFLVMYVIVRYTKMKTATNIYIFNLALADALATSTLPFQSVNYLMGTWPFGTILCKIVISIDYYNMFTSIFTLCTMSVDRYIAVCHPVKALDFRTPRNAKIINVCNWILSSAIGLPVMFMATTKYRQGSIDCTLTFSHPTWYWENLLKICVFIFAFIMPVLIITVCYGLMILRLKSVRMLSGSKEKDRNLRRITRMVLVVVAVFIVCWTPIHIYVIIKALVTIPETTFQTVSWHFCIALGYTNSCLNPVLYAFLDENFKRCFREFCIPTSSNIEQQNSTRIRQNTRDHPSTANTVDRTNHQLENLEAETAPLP
The target of experiment [2] is Delta-type opioid receptor (Homo sapiens, UniProt P41143). Nature of the experiment: Displacement of [3H]Naltrindole form human delta opioid receptor expressed in CHO cells. Type of experiment: cell-based. The essentials:
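Membranes from CHO cells stably expressing the human receptor incubated with 12 concentrations of compound and 0.2 nM [3H]naltrindole in 50 mM Tris–HCl, pH 7.5, with 10 mM MgCl2 and 0.5 mM PMSF, for 3 h at 25 °C. Filters were soaked in 0.1% PEI before filtration and scintillation counting. IC50 came from log-probit fit, and Ki = IC50/(1 + [radioligand]/Kd).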

In experiment [3] the target is T2, Kappa-type opioid receptor (Homo sapiens, UniProt P41145). Briefly: Displacement of [3H]U69593 form human kappa opioid receptor expressed in CHO cells. Type of experiment: cell-based.
T2 sequence (P41145 whole entry): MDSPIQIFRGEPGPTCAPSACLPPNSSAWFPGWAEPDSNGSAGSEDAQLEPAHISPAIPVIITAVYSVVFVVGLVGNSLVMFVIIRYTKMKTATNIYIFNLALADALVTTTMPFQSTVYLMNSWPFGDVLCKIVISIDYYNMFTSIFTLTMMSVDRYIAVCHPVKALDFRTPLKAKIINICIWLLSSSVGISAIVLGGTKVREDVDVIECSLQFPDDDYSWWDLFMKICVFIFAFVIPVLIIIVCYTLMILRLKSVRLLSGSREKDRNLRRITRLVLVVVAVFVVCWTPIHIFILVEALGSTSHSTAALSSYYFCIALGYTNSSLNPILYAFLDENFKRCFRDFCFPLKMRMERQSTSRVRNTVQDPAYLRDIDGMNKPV
For experiment [4], the system named is CHO. Nature of the experiment: Ratio of Ki for human mu opioid receptor to Ki for human kappa opioid receptor expressed in CHO cells. Type of experiment: cell-based.
The test system of experiment [5] is CHO. Nature of the experiment: Ratio of Ki for human delta opioid receptor to Ki for human kappa opioid receptor expressed in CHO cells. Type of experiment: cell-based.
Experiment [6] has as its target T1, Mu-type opioid receptor. Briefly: Activity at human cloned mu opioid receptor expressed in CHO cells by [35S]GTPgammaS binding assay. Type of experiment: functional, cell-based. A general note: Binding of GTPγS marks nucleotide exchange on a G protein.
Experiment [7] has as its target T2, Kappa-type opioid receptor. Nature of the experiment: Activity at human cloned kappa opioid receptor expressed in CHO cells by [35S]GTPgammaS binding assay. Type of experiment: functional, cell-based.
Experiment [8] concerns the target T2, Kappa-type opioid receptor. Briefly: Activity at human cloned kappa opioid receptor expressed in CHO cells assessed as inhibition of U50488-induced [35S]GTPgammaS binding. Type of experiment: functional, cell-based.
Experiment [9] concerns the target Mu-type opioid receptor (Cavia porcellus, UniProt P97266). Briefly: Displacement of [3H]DAMGO form mu opioid receptor in guinea pig brain.
Experiment [10] is described as follows: Displacement of [3H]Naltrindole form delta opioid receptor in guinea pig brain. More on the design: species or system Cavia porcellus. An outline of the steps: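 Guinea pig brain membrane protein incubated with 12 concentrations of compound and 0.2 nM [3H]naltrindole in 50 mM Tris–HCl, pH 7.5, with 10 mM MgCl2 and 0.5 mM PMSF, for 3 h at 25 °C. Samples filtered onto polyethyleneimine-soaked glass fiber filters, washed, and counted by scintillation. IC50 came from log-probit fit, and Ki = IC50/(1 + [radioligand]/Kd).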

The species entered for a further experiment is Cavia porcellus. Briefly: Ratio of Ki for delta opioid receptor to Ki for kappa opioid receptor in guinea pig brain.
The target in experiment [11] is Kappa-type opioid receptor (Cavia porcellus, UniProt P41144). Briefly: Displacement of [3H]U69593 form kappa opioid receptor in guinea pig brain.
Kappa-type opioid receptor (Cavia porcellus, UniProt P41144), sequence (P41144 whole entry): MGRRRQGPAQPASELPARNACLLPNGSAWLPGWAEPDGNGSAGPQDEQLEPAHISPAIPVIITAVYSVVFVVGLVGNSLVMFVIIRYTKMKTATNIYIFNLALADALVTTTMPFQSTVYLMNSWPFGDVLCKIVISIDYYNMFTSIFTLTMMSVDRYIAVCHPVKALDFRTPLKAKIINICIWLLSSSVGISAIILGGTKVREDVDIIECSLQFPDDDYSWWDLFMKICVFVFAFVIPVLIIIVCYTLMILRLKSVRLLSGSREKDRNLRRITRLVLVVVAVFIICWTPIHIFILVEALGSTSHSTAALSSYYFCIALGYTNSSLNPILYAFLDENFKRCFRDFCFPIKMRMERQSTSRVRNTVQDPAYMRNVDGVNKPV
In experiment [12] the target is T1, Mu-type opioid receptor. Briefly: Activity at human cloned mu opioid receptor expressed in CHO cells assessed as inhibition of DAMGO-induced [35S]GTPgammaS binding. Type of experiment: functional, cell-based.

Each structure is given as a SMILES string. pEC50, pIC50, pKi: −log10 of the molar value.

Mu-type opioid receptor (Cavia porcellus, UniProt P97266), sequence (P97266 whole entry): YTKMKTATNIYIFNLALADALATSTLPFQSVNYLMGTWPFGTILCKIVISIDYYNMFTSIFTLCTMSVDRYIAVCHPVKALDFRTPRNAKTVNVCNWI
Delta-type opioid receptor, sequence (P41143 whole entry): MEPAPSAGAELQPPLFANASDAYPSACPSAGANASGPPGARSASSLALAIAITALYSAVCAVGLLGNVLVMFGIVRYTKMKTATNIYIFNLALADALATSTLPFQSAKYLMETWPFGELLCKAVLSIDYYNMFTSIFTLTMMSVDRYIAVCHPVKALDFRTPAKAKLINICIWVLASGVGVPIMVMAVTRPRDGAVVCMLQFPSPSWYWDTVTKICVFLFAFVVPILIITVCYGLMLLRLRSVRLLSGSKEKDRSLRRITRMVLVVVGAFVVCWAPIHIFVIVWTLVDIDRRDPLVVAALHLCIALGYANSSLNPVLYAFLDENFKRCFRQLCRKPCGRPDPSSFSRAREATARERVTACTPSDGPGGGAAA

On to `C=CCN1CC[C@]23c4c5ccc(C(N)=O)c4O[C@@H]2[C@@H](O)C=C[C@H]3[C@H]1C5`, for which the negative-log Ki (pKi) (usually the Ki on a negative log10 scale, so that one unit is a factor of ten) on Mu-type opioid receptor [1] was 7.74; in [2], less than 5.00; in [3], 7.00. Besides, in the experiment with CHO [4], the Ratio Ki came out at 0.2.
Regarding `C=CCN1CC[C@]23c4c5ccc(O)c4O[C@H]2[C@@H](O)C=C[C@H]3[C@H]1C5` [NALORPHINE], the pKi is 9.72 on Mu-type opioid receptor [1], 6.92 in experiment [2] and 9.42 in experiment [3]. The Ratio Ki with CHO [4] amounted to 0.5; in the experiment with CHO [5] it was 320.
With `CC1C2Cc3ccc(C(N)=O)cc3C1(C)CCN2CCc1ccccc1` (stereo not drawn), the negative-log Ki (pKi) on Mu-type opioid receptor [1] was 10.82; in experiment [2], 8.92; in [3] it was 9.26. Moreover, the Ratio Ki in the experiment on CHO [4] was 0.03; in the experiment on CHO [5], 2. In addition, the pEC50 (as a rule, −log10 of the EC50, conventionally taken in molar units) on Mu-type opioid receptor [6] is 8.28; in experiment [7] it was 8.36. In addition, the negative logarithm of the IC50 (pIC50) – broadly, the negative decadic logarithm of the IC50, by convention in mol/L – in [8] is 6.19.
For the compound `CCC12CCN(CC3CC3)C(C(=O)c3ccc(O)cc31)C2C` (stereo not drawn), the values for the pKi (on Mu-type opioid receptor [9]; in experiment [10]) were 9.11 and 8.47, respectively.
As to `CC1C2Cc3ccc(C(N)=O)cc3C1(C)CCN2CC1CC1` (stereo not drawn), the negative-log Ki (pKi) in experiment [2] is 8.28.
`NC(=O)c1ccc2c3c1O[C@H]1[C@H](O)CC[C@@]4(O)[C@@H](C2)N(CC2CC2)CC[C@]314`: the figures for the pKi (at Mu-type opioid receptor [1]; in [2]; in [3]) were 8.60, less than 5.00 and 7.52, respectively. Also, the Ratio Ki in the experiment with CHO [4] stood at 0.08.
`NC(=O)c1ccc2c3c1O[C@H]1C(=O)CC[C@@]4(O)[C@@H](C2)N(CC2CC2)CC[C@]314` had a pKi in experiment [3] of 9.44. For the same compound, the Ratio Ki in the experiment on CHO [4] is 0.065; in the experiment on CHO [5] it was 50.
In the case of `CC(C)=CCN1CC[C@@]2(C)c3cc(O)ccc3C[C@@H]1[C@@H]2C` (relative stereo), the pKi in experiment [2] was 6.74; in [3] it was 8.52.
For `C[C@H]1C2Cc3ccc(O)cc3[C@@]1(C)CCN2CCc1ccccc1`, the negative logarithm of the Ki (pKi) on Mu-type opioid receptor [1] is 9.70; in [2] it was 8.30; in [3] it was 8.70. Further, the Ratio Ki in the experiment on CHO [4] worked out at 0.1; in the experiment on CHO [5], 2.5. The negative-log EC50 (pEC50) is 7.57 at Mu-type opioid receptor [6] and 8.09 in experiment [7].
As to `C[C@H]1[C@@H]2Cc3ccc(O)cc3[C@]1(C)CCN2C` [METAZOCINE], the pKi on Mu-type opioid receptor [1] was 8.42; in experiment [2], 6.85; in [3] it was 8.00. The Ratio Ki in the experiment with CHO [4] amounted to 0.4; in the experiment on CHO [5], 14. Further, the negative-log EC50 (pEC50) at Mu-type opioid receptor [6] was 7.40; in experiment [7], 6.92.
Regarding `CCC12CCN(CC3CC3)C(C(=O)c3ccc(C(N)=O)cc31)C2C` (stereo not drawn), the pKi at Mu-type opioid receptor [9] was 8.92; in experiment [10], 8.01. In addition, the Ratio Ki in the experiment listed under Cavia porcellus is 14.
`CN(C)C[C@H]1CCCC[C@]1(O)c1cccc(C(N)=O)c1` (relative stereo): the figures for the negative-log Ki (pKi) (at Mu-type opioid receptor [1]; in experiment [2]; in experiment [3]) were 8.02, 5.62 and 6.46, respectively. The figures for the Ratio Ki in the experiment with CHO [4] and in the experiment with CHO [5] were 0.03 and 7, respectively.
On to `CN(C)C[C@H]1CCCC[C@]1(O)c1cccc(O)c1` (relative stereo) [O-DESMETHYL TRAMADOL], for which the pKi in experiment [2] was 5.54; in [3], 6.35.
As for `CC1C2Cc3ccc(O)cc3[C@@]1(C)CCN2C[C@@H]1CCCO1` (single isomer, unassigned), the values for the negative-log Ki (pKi) (on Mu-type opioid receptor [9]; in [10]; in experiment [11]) were 9.72, 8.44 and 10.05, respectively. The Ratio Ki in the experiment listed under Cavia porcellus is 40. In addition, the pEC50 is 8.57 at Mu-type opioid receptor [6] and 9.00 in [7]. Also, the negative-log IC50 (pIC50) on Mu-type opioid receptor [12] was 7.77.
`NC(=O)c1ccc2c3c1O[C@H]1C4NC5C(C[C@@]6(O)[C@H]7Cc8ccc(C(N)=O)c9c8[C@@]6(CCN7CC6CC6)[C@H]5O9)C4C[C@@]4(O)[C@@H](C2)N(CC2CC2)CC[C@]314` (stereo partly drawn): the pKi at Mu-type opioid receptor [1] was 6.40; in experiment [2], 6.00; in experiment [3] it was 7.68. For the same compound, the values for the Ratio Ki in the experiment with CHO [4] and in the experiment with CHO [5] were 19 and 50, respectively.
`CC1C2C(=O)c3ccc(C(N)=O)cc3C1(C)CCN2CC1CC1` (stereo not drawn): the negative logarithm of the Ki (pKi) was 8.85 at Mu-type opioid receptor [9] and 7.70 in [10]. In addition, the negative-log EC50 (pEC50) in experiment [7] is 8.02.
`NC(=O)c1ccc2c(c1)[C@@]13CCCC[C@@]1(O)[C@@H](C2)N(CC1CCC1)CC3`: the pKi at Mu-type opioid receptor [1] was 9.82; in experiment [2] it was 7.85; in experiment [3], 9.41. In addition, the figures for the Ratio Ki with CHO [4] and in the experiment on CHO [5] were 0.38 and 40, respectively. Also, the pIC50 at Mu-type opioid receptor [12] is 7.52. In [7], the negative logarithm of the EC50 (pEC50) is 8.42.
Take `C[C@@H]1[C@@H]2Cc3ccc(C(N)=O)cc3[C@@]1(C)CCN2C[C@H]1CCCO1`: the values for the pKi (on Mu-type opioid receptor [9]; in experiment [10]; in [11]) were 8.54, 7.47 and 8.55, respectively. The compound also showed a pEC50 in experiment [7] of 6.77.
As for `C=C1CC[C@@]2(O)[C@H]3Cc4ccc(C(N)=O)c5c4[C@@]2(CCN3CC2CC2)[C@H]1O5`, the negative-log Ki (pKi) on Mu-type opioid receptor [1] was 8.59; in [2] it was 7.17; in experiment [3], 8.68. For the same compound, the results for the Ratio Ki in the experiment with CHO [4] and in the experiment on CHO [5] were 1 and 32, respectively.
`CC(C)=CCN1CC[C@@]2(C)c3cc(C(N)=O)ccc3C[C@@H]1[C@@H]2C` (relative stereo): the pKi is 6.66 in experiment [2] and 8.25 in [3].
Consider `C[C@H]1[C@H]2C(=O)c3ccc(O)cc3[C@]1(C)CCN2CC1CC1` [KETAZOCINE], for which the pKi in [10] was 7.70; in experiment [11] it was 9.00. Moreover, the negative-log EC50 (pEC50) was 7.68 at Mu-type opioid receptor [6] and 8.48 in experiment [7]. In addition, the pIC50 on Mu-type opioid receptor [12] is 6.89.
For `C[C@@H]1[C@@H]2Cc3ccc(C(N)=O)cc3[C@@]1(C)CCN2C[C@@H]1CCCO1`, the negative logarithm of the Ki (pKi) is 10.28 on Mu-type opioid receptor [9], 8.70 in [10] and 10.05 in [11]. Also, the negative logarithm of the EC50 (pEC50) in experiment [7] was 7.52.
Turning to `Oc1ccc2c(c1)[C@@]13CCCC[C@@]1(O)[C@@H](C2)N(CC1CCC1)CC3` [BUTORPHANOL], the negative-log EC50 (pEC50) in [7] is 8.54.
For `CN1CC[C@]23c4c5ccc(C(N)=O)c4O[C@H]2[C@@H](O)C=C[C@H]3[C@H]1C5`, the figures for the negative-log Ki (pKi) (on Mu-type opioid receptor [9]; in experiment [10]; in experiment [11]) were 7.47, 5.72 and 5.70, respectively. Further, the Ratio Ki in the experiment filed under Cavia porcellus is 1.
Turning to `C[C@@H]1[C@@H]2Cc3ccc(O)cc3[C@@]1(C)CCN2C[C@H]1CCCO1`, the negative-log Ki (pKi) on Mu-type opioid receptor [9] was 8.40; in experiment [10] it was 7.17; in experiment [11], 8.82. Moreover, in the experiment listed under Cavia porcellus, the Ratio Ki came out at 45. The compound further had a pEC50 in experiment [7] of 7.39.
`CC1C2Cc3ccc(C(N)=O)cc3C1(C)CCN2C` (stereo not drawn): the negative-log Ki (pKi) on Mu-type opioid receptor [1] was 8.80; in experiment [2], 6.49; in experiment [3], 7.72. Also, the Ratio Ki in the experiment on CHO [4] stood at 0.08; in the experiment with CHO [5], 17. Moreover, on Mu-type opioid receptor [6], the pEC50 was 7.62. For the same compound, the negative logarithm of the IC50 (pIC50) at Mu-type opioid receptor [12] was 7.60.
With `NC(=O)c1ccc2c3c1O[C@H]1[C@@H](O)CC[C@@]4(O)[C@@H](C2)N(CC2CC2)CC[C@]314`, the pKi at Mu-type opioid receptor [1] is 8.15; in experiment [2], less than 5.00; in [3], 7.00. Further, the Ratio Ki with CHO [4] was found to be 0.07.
For `COc1cccc(C2(O)CCCCC2CN(C)C)c1` (stereo not drawn) [TRAMADOL], the negative logarithm of the Ki (pKi) in [2] is 8.03; in experiment [3], 7.85.
